In assay [1] the target is T1, Nitric oxide synthase, inducible (Homo sapiens, UniProt P35228). The experiment in a line: Inhibition of cytokine-induced iNOS activity in human DLD1 cells after 24 hrs. It counts as cell-based, DLD-1. The method, boiled down:
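DLD-1 cells were seeded 3 days ahead, then given fresh medium with 20 ng/mL IFNγ, 4 ng/mL TNFα, 2 ng/mL IL1β and 1 mM L-arginine. Compound titrations in 50 mM Hepes pH 7.4 were added at eight concentrations for 24 h at 37 °C, 5% CO2. Nitrite was read with Griess reagent at 540 nm.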

The target in assay [2] is T2, Nitric oxide synthase 3 (Homo sapiens) (UniProt P29474).
T2 sequence (whole entry): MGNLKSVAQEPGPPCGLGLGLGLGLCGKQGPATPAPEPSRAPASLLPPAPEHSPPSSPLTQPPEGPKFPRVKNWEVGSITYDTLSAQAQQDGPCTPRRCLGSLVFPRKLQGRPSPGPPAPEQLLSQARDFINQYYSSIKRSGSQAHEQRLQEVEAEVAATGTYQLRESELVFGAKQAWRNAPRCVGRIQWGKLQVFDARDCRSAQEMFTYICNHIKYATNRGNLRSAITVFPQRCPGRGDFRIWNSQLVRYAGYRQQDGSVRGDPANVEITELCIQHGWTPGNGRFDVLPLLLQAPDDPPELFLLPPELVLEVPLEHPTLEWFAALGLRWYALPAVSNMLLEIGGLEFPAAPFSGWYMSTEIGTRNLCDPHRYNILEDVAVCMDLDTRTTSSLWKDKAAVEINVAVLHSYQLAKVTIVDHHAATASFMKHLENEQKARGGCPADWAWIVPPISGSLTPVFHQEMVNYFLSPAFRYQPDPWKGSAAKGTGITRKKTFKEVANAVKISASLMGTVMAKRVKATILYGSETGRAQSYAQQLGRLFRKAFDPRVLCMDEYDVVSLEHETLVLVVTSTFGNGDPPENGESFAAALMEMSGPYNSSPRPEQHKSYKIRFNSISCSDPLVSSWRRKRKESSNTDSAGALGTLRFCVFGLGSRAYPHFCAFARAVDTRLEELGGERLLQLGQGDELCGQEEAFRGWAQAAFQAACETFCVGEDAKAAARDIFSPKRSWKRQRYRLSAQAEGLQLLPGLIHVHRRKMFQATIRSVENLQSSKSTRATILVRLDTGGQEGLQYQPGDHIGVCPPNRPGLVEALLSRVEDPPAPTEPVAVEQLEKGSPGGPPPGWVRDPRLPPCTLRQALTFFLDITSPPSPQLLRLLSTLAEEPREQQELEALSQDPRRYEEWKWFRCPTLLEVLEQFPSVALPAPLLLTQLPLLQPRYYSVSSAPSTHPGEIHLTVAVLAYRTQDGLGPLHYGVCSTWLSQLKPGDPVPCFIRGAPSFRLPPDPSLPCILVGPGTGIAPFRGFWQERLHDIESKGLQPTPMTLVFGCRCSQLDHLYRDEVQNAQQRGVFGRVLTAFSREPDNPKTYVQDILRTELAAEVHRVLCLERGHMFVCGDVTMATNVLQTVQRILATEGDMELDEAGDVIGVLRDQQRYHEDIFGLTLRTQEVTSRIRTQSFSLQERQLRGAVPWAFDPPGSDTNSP
In words: Inhibition of human eNOS expressed in insect SF9 cells at 10 uM after 1 hr.

For the next assay, the species on record is Homo sapiens. The experiment in a line: Selectivity for human eNOS to human iNOS. The method, boiled down:
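Ratio of eNOS IC50 to iNOS IC50, both from [3H]arginine→[3H]citrulline conversion. iNOS was endogenous to DLD-1 cells; eNOS was human recombinant expressed in SF9 cells. Each used 10 nM [3H]arginine with NADP+/G6P/FAD/FMN/BH4 cofactors in 50 mM Hepes for 1 h at 37 °C. The eNOS reaction also had calmodulin, CaCl2 and glutathione. Citrulline was separated by cation exchange and counted. IC50s came from eight concentrations, as geometric means of ≥3 runs.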

For assay [3], the target named is T3, Nitric oxide synthase 1 (Homo sapiens, UniProt P29475). In words: Inhibition of human nNOS expressed in insect SF9 cells at 10 uM after 1 hr. The essentials: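 Human recombinant nNOS expressed in SF9 cells, incubated with test compound, 10 nM [3H]arginine and [14C]citrulline (80–120 nM) internal standard in 50 mM Hepes for 1 h at 37 °C. Cofactors were β-NADP+, G6P, MgCl2, G6P dehydrogenase, FAD, FMN, BH4, 25 nM calmodulin, 0.5 mM CaCl2 and 3.5 mM glutathione. After MES stop and cation-exchange filtration, [3H]citrulline was counted; background came from 10 µM AMT.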
T3 sequence (P29475 whole entry): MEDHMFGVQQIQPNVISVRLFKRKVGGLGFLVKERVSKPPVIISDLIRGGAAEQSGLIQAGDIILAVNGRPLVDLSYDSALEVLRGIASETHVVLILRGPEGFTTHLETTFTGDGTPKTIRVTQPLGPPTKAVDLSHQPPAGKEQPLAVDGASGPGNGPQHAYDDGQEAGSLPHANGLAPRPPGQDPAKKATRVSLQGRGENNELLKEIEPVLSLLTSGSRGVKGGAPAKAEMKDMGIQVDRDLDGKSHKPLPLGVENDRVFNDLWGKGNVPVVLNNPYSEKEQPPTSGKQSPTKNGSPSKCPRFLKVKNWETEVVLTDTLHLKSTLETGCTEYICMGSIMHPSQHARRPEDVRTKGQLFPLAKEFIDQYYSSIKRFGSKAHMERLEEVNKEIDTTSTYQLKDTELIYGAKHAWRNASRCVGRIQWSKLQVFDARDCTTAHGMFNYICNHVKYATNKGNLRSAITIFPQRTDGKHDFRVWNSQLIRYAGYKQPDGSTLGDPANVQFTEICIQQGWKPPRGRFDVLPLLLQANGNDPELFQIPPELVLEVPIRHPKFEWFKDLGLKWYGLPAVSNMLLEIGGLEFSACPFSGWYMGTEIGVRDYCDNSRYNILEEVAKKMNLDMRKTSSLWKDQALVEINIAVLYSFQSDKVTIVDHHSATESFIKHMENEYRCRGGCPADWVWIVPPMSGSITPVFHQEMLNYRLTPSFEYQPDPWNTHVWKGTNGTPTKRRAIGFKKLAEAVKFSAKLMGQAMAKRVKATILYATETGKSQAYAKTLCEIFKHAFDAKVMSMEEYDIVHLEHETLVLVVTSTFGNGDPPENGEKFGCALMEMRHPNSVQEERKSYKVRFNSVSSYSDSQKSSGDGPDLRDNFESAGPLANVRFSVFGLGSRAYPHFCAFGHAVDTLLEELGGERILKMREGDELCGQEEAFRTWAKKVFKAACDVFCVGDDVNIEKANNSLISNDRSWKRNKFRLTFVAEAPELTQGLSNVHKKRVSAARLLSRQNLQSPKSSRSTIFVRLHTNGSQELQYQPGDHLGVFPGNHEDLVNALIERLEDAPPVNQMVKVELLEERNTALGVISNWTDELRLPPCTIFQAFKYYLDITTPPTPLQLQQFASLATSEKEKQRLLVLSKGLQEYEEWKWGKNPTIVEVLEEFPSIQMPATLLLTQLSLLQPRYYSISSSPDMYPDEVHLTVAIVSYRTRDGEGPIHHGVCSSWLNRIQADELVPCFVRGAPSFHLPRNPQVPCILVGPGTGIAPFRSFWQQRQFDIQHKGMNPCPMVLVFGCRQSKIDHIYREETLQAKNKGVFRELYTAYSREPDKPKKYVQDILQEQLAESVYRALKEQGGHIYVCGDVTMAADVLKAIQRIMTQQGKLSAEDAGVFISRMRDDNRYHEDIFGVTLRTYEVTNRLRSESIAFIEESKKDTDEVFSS

For assay [4], the target named is T1, Nitric oxide synthase, inducible. In words: Inhibition of human iNOS expressed in human DLD1 cells after 1 hr. It counts as cell-based, DLD-1. The essentials: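 Human iNOS endogenously expressed in DLD-1 cells, eight compound concentrations. Incubated 1 h at 37 °C in 50 mM Hepes with 10 nM [3H]arginine, [14C]citrulline internal standard, β-NADP+, G6P, MgCl2, G6P dehydrogenase, FAD, FMN and BH4. [3H]citrulline was separated on cation-exchange resin and counted; AMT defined background.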

Assay [5] has the same target. The experiment in a line: Inhibition of human iNOS expressed in human DLD1 cells at 10 uM after 1 hr. It counts as cell-based. The note with it: DLD-1.
Assay [6] has the same target. The experiment in a line: Inhibition of cytokine-induced iNOS activity in human DLD1 cells at 10 uM after 24 hrs. The note with it: DLD-1. It counts as cell-based.
Assay [7] concerns the target T3, Nitric oxide synthase 1. In words: Inhibition of human nNOS expressed in insect SF9 cells after 1 hr.
A further assay has as its target T4, Nitric oxide synthase 3 (Homo sapiens, UniProt P29474).
T4 sequence (P29474 whole entry): T2 sequence (whole entry)
The experiment in a line: Inhibition of human eNOS expressed in insect SF9 cells after 1 hr. The essentials: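 Human recombinant eNOS from SF9 cells, tested at eight concentrations. Conditions: 10 nM [3H]arginine with NADP+/G6P/G6PDH, MgCl2, FAD, FMN, BH4, plus 25 nM calmodulin, 0.5 mM CaCl2 and 3.5 mM glutathione, in 50 mM Hepes for 1 h at 37 °C. Citrulline was resin-separated and counted, with AMT background. IC50 from one-site fit, geometric mean of ≥3 runs.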

The structures appear in SMILES notation.

T1 sequence (P35228 whole entry): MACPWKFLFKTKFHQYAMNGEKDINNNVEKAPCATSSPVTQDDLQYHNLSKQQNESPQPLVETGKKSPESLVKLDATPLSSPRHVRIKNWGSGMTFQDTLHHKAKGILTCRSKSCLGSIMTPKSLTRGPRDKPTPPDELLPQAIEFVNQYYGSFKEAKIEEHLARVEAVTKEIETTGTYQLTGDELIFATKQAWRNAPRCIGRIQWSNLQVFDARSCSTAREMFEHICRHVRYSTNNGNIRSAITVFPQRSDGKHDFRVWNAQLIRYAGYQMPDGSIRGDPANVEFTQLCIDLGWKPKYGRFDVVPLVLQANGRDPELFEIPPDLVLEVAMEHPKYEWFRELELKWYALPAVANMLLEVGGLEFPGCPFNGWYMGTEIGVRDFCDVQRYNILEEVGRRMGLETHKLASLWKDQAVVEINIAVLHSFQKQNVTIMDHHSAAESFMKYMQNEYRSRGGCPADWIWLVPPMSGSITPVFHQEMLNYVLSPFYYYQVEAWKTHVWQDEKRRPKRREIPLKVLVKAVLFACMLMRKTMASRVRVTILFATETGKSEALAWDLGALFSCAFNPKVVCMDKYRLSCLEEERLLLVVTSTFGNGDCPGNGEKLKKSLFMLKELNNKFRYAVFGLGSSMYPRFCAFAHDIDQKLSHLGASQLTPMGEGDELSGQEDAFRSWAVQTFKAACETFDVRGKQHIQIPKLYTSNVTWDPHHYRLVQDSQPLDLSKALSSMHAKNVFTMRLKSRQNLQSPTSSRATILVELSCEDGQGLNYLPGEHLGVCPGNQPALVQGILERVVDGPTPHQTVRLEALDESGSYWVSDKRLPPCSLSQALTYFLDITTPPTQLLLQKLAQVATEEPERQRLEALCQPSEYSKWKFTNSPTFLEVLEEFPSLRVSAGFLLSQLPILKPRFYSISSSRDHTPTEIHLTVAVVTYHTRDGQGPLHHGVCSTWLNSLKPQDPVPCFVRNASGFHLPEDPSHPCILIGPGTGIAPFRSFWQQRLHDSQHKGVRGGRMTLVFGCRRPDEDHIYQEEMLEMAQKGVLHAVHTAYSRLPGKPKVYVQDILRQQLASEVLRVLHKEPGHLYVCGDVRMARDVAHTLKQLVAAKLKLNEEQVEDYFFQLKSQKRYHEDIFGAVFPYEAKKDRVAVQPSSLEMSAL

As for `N#Cc1ccc(Cl)cc1CN(C1CCCC1)C1CCNCC1`, the IC50 in [1] came to 6700 nM; in [4], 1500 nM. Also, the results for the inhibition (in [2]; against Nitric oxide synthase 1 [3]) were 1% and 24%, respectively. In the assay filed under Homo sapiens, the Ratio IC50 is above 7.
As to `CN1CCC(N(C)Cc2ccccc2)CC1`, the inhibition in [5] and in [6] was below 15% each time.
For the molecule `CN1CCC(N(C)Cc2ccccc2[N+](=O)[O-])CC1`, the inhibition in assay [5] and in assay [6] was below 15% throughout.
As to `CC(=N)NCCSCC[C@H](N)C(=O)O` [GW-274150], the inhibition in assay [2] is below 15%; in [6] it was 26%. Also, the Ratio IC50 in the assay listed under Homo sapiens is above 45. In addition, the IC50 came out at 220 nM in assay [4] and 8400 nM against Nitric oxide synthase 1 [7].
In the case of `CN1CCC(N(C)Cc2cc([N+](=O)[O-])ccc2Cl)CC1`, the inhibition in assay [5] and in assay [6] was below 15% in each case.
In the case of `CN1CCC(N(C)Cc2cc(Cl)ccc2Br)CC1`, the Ratio IC50 in the assay filed under Homo sapiens was 2. The half-inhibitory concentration (IC50) against Nitric oxide synthase 3 is 820 nM; in [4], 420 nM; on Nitric oxide synthase 1 [7] it was 590 nM. Besides, the inhibition in assay [6] stood at 51%.
In the case of `N#Cc1ccc(Cl)cc1CN(c1ccccc1)C1CCNCC1`, the results for the IC50 in [1] and in assay [4] were 8000 nM and 660 nM, respectively. Also, the inhibition in assay [2] stood at 0%; against Nitric oxide synthase 1 [3], 33%. For the same molecule, the Ratio IC50 in the assay listed under Homo sapiens is above 15.

What is called IC50 is the midpoint of a concentration-inhibition curve. The inhibition is the drop in the measured response relative to a control, in per cent.
